Screens: PubChem, Sanford-Burnham Center for Chemical Genomics
tim10-1 inh – inhibits growth of tim10-1 mutant yeast; S. cerevisiae tim10-1 ts strain growth, BacTiter-Glo, 24 h; inhibition, % at 20 µM; 330,000 tested, 2.2% active;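 active = inhibition of at least 40%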;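 also: mutant grown at 25 °C; 0% = DMSO wells with yeast and 100% = wells holding no yeast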
UPR XBP1 act – adaptive UPR (XBP1) activation. AID 463104. 330,000 tested, 0.33% active. activation, % at 20 µM. CHO-XBP1 luciferase reporter, IRE1-XBP1 UPR activation, luminescence; percent of tunicamycin response, DMSO as zero;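 active = versus positive control, 20 µM dose yields 30% or more activation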;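 also: 100% = tunicamycin at 10 µg/mL and 0% = DMSO only wells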
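Material: CHO cell line with stable XBP1 luciferase reporter; schedule: 16-18 h cell attachment at 37 °C, then 6 h compound exposure; signal: glow luminescence from Steady-Glo reagent; medium: serum-containing F12 medium, 10% FBS; benchmarks: tunicamycin 10 µg/mL and vehicle-only wells; read-out: percent activation relative to tunicamycin reference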
UPR CHOP act – apoptotic UPR (CHOP) activation | CHO-CHOP luciferase reporter, luminescence; percent of tunicamycin response over DMSO baseline | activation, % at 10 µM | 330,000 tested, 0.34% active | AID 449763;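 active = at 10 µM dose, activation of 40% or more, normalized to positive control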;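 also: 100% = tunicamycin at 10 µg/mL and 0% = DMSO alone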
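Test system: CHO-CHOP cells, stable luciferase reporter of PERK-eIF2a-CHOP signalling | Quantity: 500 CHO-CHOP cells per well | Buffer or medium: F12 plus 10% serum | Compound dosing: 10 µM single point, 0.5% DMSO | Schedule: 6 h compound treatment, 37 °C | Signal: Luciferase luminescence | Control set: Tunicamycin high control, DMSO low control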
tim23-1 inh – growth inhibitors of tim23-1 mutant yeast; S. cerevisiae tim23-1 growth, BacTiter-Glo luminescence, 24 h; 330,000 tested, 1.3% active; inhibition, % at 20 µM;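 active = growth inhibition of the mutant yeast at or above 50%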;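 also: temperature-sensitive mutant grown at 25 °C; plate controls were DMSO-treated mutant yeast for no effect and medium wells lacking yeast for full effect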
TIM10 inh – inhibits growth of TIM10 yeast strain; S. cerevisiae TIM10 strain growth, BacTiter-Glo luminescence, 24 h; AID 463195; inhibition, % at 10 µM; 330,000 tested, 1.4% active;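 active = inhibition of 40% or more at the single tested concentration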;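 also: wild-type TIM10 isogenic control strain grown at permissive 25 °C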
tim23-1 confirm – confirmation of tim23-1 mutant yeast growth inhibitors | shares compounds with tim23-1 inh | S. cerevisiae tim23-1 growth, BacTiter-Glo luminescence, 24 h | inhibition, % at 20 µM | 4,400 tested, 83% active;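 active = inhibition above about 39% in either of two replicate wells at 20 µM, limit read from the data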;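 also: temperature-sensitive tim23-1 mutant grown at 25 °C; 0% = DMSO wells with yeast and 100% = medium wells without yeast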
An asterisk follows results filed as active; nt = not tested or not shown. Sampled rows, rich in hits. Any-hit rate of the full collection: about 3.9%.

SMILES | tim10-1 inh | UPR XBP1 act | UPR CHOP act | tim23-1 inh | TIM10 inh | tim23-1 confirm
Cn1c(C=O)c(C#Cc2ccccc2)c2ccccc21 | 14 | 3 | 12 | 58* | 21 | 63*
COc1cccc(Nc2nc3ccc(OC)cc3s2)c1 | 18 | 9 | 5 | 61* | 37 | 57*
Cc1ccc(-c2csc3ncnc(-n4nnc5ccccc54)c23)cc1 | 38 | 0 | 0 | 47 | 34 | nt
O=C(NC(=S)Nc1ccc(NC(=O)c2cccs2)cc1)c1ccco1 | -12 | 0 | 3 | 46 | 20 | nt
O=C1CN(c2ccc(F)cc2)C(=S)N1c1ccccc1 | 26 | -3 | 1 | 57* | 7 | -16
CCNC(=O)c1c(O)c2ccccc2[nH]c1=O | 13 | 4 | 7 | 54* | 27 | 41*
NC(N)=N/N=C/c1ccc(OCc2ccccc2Cl)cc1 | -7 | 6 | 5 | 59* | -10 | 44*
CCCNC(=O)N1CCC(c2nc3ccccc3s2)CC1 | 7 | -5 | 1 | 11 | 13 | nt
O=C(Nc1ccc(Br)c(Cl)c1)c1ccco1 | 28 | 0 | 4 | 62* | 36 | 72*
O=C(NC(=S)Nc1cccc2cc(O)ccc12)c1ccco1 | 29 | -5 | 1 | 22 | 3 | nt
N/C(=N\OC(=O)Cc1ccccc1)c1cccc(Br)c1 | 9 | 3 | 1 | 23 | -1 | nt
Cc1ccc2c(Cl)c(C)c(N3CCCCC3)nc2n1 | 27 | -1 | 2 | 67* | 17 | 58*
NS(=O)(=O)c1ccc(NC(=O)COC(=O)COc2ccc(Br)cc2)cc1 | -2 | 2 | -1 | 10 | -9 | nt
CCCCn1c(N)c(N(CCOC)C(=O)C2CCN(c3ncnc4sc(C)c(C)c34)CC2)c(=O)[nH]c1=O | 14 | -4 | 2 | 53* | 6 | 47*
CCc1c(C)sc2nc(C(C)C)nc(SCC(=O)N3CCc4ccccc4C3)c12 | 19 | 1 | 8 | 51* | 24 | 41*
Cc1ccc2nc(-c3ccc(N)cc3)sc2c1 | 13 | -5 | -6 | 53* | 20 | 58*
Oc1ccc(/C=N/Nc2nc(-c3cccnc3)nc3ccccc23)c(O)c1 | -8 | 14 | 5 | -16 | -14 | nt
CN(C(=O)COc1cccc(C#N)c1)C1CCS(=O)(=O)C1 (centres undefined) | 17 | 6 | -3 | -9 | 3 | nt
Cc1cccc(C)c1NC(=O)CNC(=O)CCNC(=O)c1ccco1 | 19 | -2 | 1 | 3 | 4 | nt
CCOc1ccc(S(=O)(=O)N2CCC(C(=O)NCCc3ccc(S(N)(=O)=O)cc3)CC2)cc1 | -6 | -6 | 6 | 7 | 8 | nt
Cc1cccc(-n2cc(-c3ccccc3)c3c(=O)[nH]cnc32)c1 | 29 | 0 | 2 | 54* | 40 | 48*
COc1ccc(C(=O)Nc2cccc(S(=O)(=O)NC3=NCCC3)c2)cc1OC | 3 | 0 | 1 | 1 | 12 | nt
O=C(Cn1ccc2ccccc2c1=O)NCCC(=O)N1CCN(c2cccc(Cl)c2)CC1 | 5 | 1 | -3 | 11 | 2 | nt
O=C(NC(=S)NCCc1ccccc1)c1ccccc1F | 35 | 2 | 3 | 51* | 33 | 44*
Oc1c(Cl)cc(Cl)cc1CNc1nccs1 | -19 | -10 | -4 | 51* | 9 | 52*
SMILES | tim10-1 inh | UPR XBP1 act | UPR CHOP act | tim23-1 inh | TIM10 inh | tim23-1 confirm
Cn1cccc1/C=N/NC(=O)Cc1cccc2ccccc12 | 33 | -1 | -2 | -1 | 24 | nt
CC(=O)c1cccc(S(=O)(=O)Nc2ccc3nc(C)sc3c2)c1 | 0 | -1 | -2 | 3 | 5 | nt
CCOc1ccc(-c2nc(N)ncc2Oc2ccc(OC)cc2)c(O)c1 | 21 | 9 | -1 | 56* | 31 | 62*
CCNC(=S)N/N=C(\C)c1cccc(OC)c1 | -3 | 1 | 0 | 29 | 9 | nt
Cc1ccc(-c2ccc(C3C(C#N)=C(N)Oc4n[nH]c(C)c43)o2)cc1 (centres undefined) | 26 | 4 | 5 | 60* | 14 | 46*
Cc1ccc2[nH]c3ccccc3c(=O)c2c1 | -24 | 14 | 2 | 59* | 10 | 50*
O=C(Nc1ccc2oc(Cc3ccc(Cl)cc3)nc2c1)c1cccnc1 | 10 | 0 | -1 | 59* | 17 | 54*
COc1ccc(S(=O)(=O)N2CCC(C(=O)N3CCc4ccccc4C3)CC2)cc1 | 28 | 6 | -1 | 33 | 24 | nt
CN(Cc1ccccc1)C(=S)NC(=O)c1cccs1 | 33 | 3 | 1 | 51* | 24 | 36
COc1ccc(Cl)cc1NS(=O)(=O)c1cccc(C(=O)NCC2(N(C)C)CCCCC2)c1 | 0 | 1 | 2 | 3 | 4 | nt
O=C(Nc1cc(Cl)ccn1)C1(c2ccccc2)CC1(Cl)Cl (centres undefined) | 32 | 0 | 0 | 55* | 17 | 65*
CCN=C1S/C(=C\c2cn(C(C)=O)nc2-c2ccccc2)C(=O)N1CC | 28 | 10 | 3 | 53* | 29 | 48*
CS/C(N)=N/N=C/c1c(O)ccc2ccccc12 | 10 | 4 | 6 | 58* | 36 | 70*
CC(NC(=S)NC(=O)c1cccs1)c1ccccc1 (centres undefined) | 24 | -1 | 0 | 52* | 29 | 45*
c1ccc(CC(Nc2ccccn2)c2ccccc2)cc1 (centres undefined) | 35 | 1 | -1 | 52* | 38 | 41*
CS(=O)(=O)c1ccc(Cl)c(NC(=O)CSc2nnc(-c3cccs3)n2N)c1 | 11 | -3 | 1 | 4 | -3 | nt
Cc1nc(N2CCN(c3ccccn3)CC2)c2c(C)c(C(=O)Nc3c(C)cc(Br)cc3C)sc2n1 | 18 | -2 | -1 | 19 | 4 | nt
O=C(Nc1ccc2oc(-c3ccccc3)nc2c1)c1ccncc1 | -10 | 6 | 6 | 65* | 18 | 67*
Cn1c(=O)n(C)c2cc([N+](=O)[O-])c(N3CCN(C(=O)c4cccc(F)c4)CC3)cc21 | 26 | 0 | 1 | 26 | 17 | nt
COc1ccccc1N=C1NC(=O)/C(=C/c2ccc(N(C)C)cc2)S1 | 6 | 6 | 4 | 22 | 17 | nt
O=C(Nc1cccc(NC(=O)c2ccc(-c3ccc(Br)cc3)o2)c1)c1ccccc1 | 1 | -1 | 3 | -10 | -40 | nt
CCCCc1ccc(NC(=O)CN2C(=O)C3CCCCC3C2=O)cc1 (centres undefined) | 22 | 0 | 2 | 37 | -2 | nt
CC[C@@H]1C(c2ccccc2)=NN(c2ccc(Br)cc2)[C@H]1C(=O)N1CCOC1=O | 21 | 3 | 2 | 58* | 20 | 39
COc1cc(/C=C2/SC(=S)N(CC(=O)O)C2=O)ccc1OCC(=O)Nc1ccc(C)c(C)c1 | -3 | -4 | 1 | -2 | 10 | nt
